Results from ChEMBL document CHEMBL1125255, “Romazarit: a potential disease-modifying antirheumatic drug” (J Med Chem, 1991).
The source made the active and inactive calls. The calls are words filed in the database; no cut-off is given here.

Key:
[1] = species: Rattus norvegicus; assay: Percent decrease in serum haptoglobin evaluated in a developing adjuvant arthritis model rats; No significant effect
[2] = Partition coefficient (logP); type: physicochemical; conditions: octanol/water
Outline: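 Compound dissolved in disodium hydrogen phosphate/citric acid buffer pH 7.4 and partitioned against equal volume octan-1-ol. Buffer-phase UV absorbance read before and after partitioning near λmax. P′ from the octanol:buffer absorbance ratio.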

[3] = system: Rattus norvegicus; assay: Compound was evaluated in developing adjuvant arthritis model rats for its effect on paw edema; No significant effect; type: functional, organism-based
Outline: (§1)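 Female Allen and Hanbury hooded rats, five per group. Right hind paw injected sc on day 0 with heat-killed M. tuberculosis in paraffin oil (5 mg/mL). Compounds given orally as sodium salts in water. Paw volumes of both hind paws measured days 1–4, 1 h after dosing. Percent inhibition taken from area under the curve of the between-paw volume difference.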

[4] = species: Rattus norvegicus; assay: Percent decrease in serum haptoglobin evaluated in a developing adjuvant arthritis model rats.
[5] = system: Rattus norvegicus; assay: Radiographic change was judged in the area of the tarsus region, using an arbitrary scoring system upon termination of the test (14 days dosing of 100 mg/kg) in a model of type II collagen arthritis in the rat.; type: functional; conditions: 336 h
Outline: (§2)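 Type II collagen arthritis rats, eight per group, oral sodium salts daily from grouping (day 1). Hind limbs X-rayed post mortem. Tibia/talus and tarsus damage scored 0–3 per foot by two observers and averaged; left and right summed (max 6). Compared with arthritic controls by Mann–Whitney U test.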

[6] = system: Rattus norvegicus; assay: Hepatic effect assessed by increase in liver weight after 14 days of dosing at 100 mg/kg orally.; type: functional
Outline: (§3)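 Type II collagen arthritis rats, eight per group, daily oral dosing as sodium salts in water for 14 days. Liver weight recorded at termination and expressed as percentage change versus normal animals.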

[7] = system: Rattus norvegicus; assay: Compound was evaluated in developing adjuvant arthritis model rats for its effect on paw edema.; type: functional; set-up: concentration or dose not given beside the values
Outline: as §1

[8] = system: Rattus norvegicus; assay: Hepatic effect assessed by increase in catalase levels after 14 days of dosing at 100 mg/kg orally.; type: functional
Outline: (§4)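 Type II collagen arthritis rats, eight per group, given oral sodium salts daily for 14 days. At termination liver homogenized in ice-cold 0.25 M sucrose and spun 2000 rpm 10 min. Catalase followed by decline in A240 from H2O2 breakdown, expressed as first-order rate constant K. Result given as % change versus normals.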

[9] = system: Rattus norvegicus; assay: Radiographic change was judged in the area of the talus joint, using an arbitrary scoring system upon termination of the test (14 days dosing of 100 mg/kg) in a model of type II collagen arthritis in the rat.; type: functional; conditions: 336 h
Outline: as §2

[10] = system: Rattus norvegicus; assay: Radiographic change was judged in the area of the tarsus region, using an arbitrary scoring system upon termination of the test (14 days dosing of 50 mg/kg) in a model of type II collagen arthritis in the rat.; type: functional; conditions: 336 h
Outline: as §2

[11] = system: Rattus norvegicus; assay: Hepatic effect assessed by increase in liver weight after 14 days of dosing at 50 mg/kg orally.; type: functional
Outline: as §3

[12] = system: Rattus norvegicus; assay: Hepatic effect assessed by increase in catalase levels after 14 days of dosing at 50 mg/kg orally.; type: functional
Outline: as §4

[13] = system: Rattus norvegicus; assay: Radiographic change was judged in the area of the talus joint, using an arbitrary scoring system upon termination of the test (14 days dosing of 50 mg/kg) in a model of type II collagen arthritis in the rat.; type: functional; conditions: 336 h
Outline: as §2

| logP [2] | SMILES | Decrease [1] | inhibition [3] | Decrease [4] | inhibition in vivo at 100 mg/kg [5] | Change [6] | Inhibition [7] | Change [8] | inhibition in vivo at 100 mg/kg [9] | inhibition in vivo at 50 mg/kg [10] | Change [11] | Change [12] | inhibition in vivo at 50 mg/kg [13] |
| --- | --- | --- | --- | --- | --- | --- | --- | --- | --- | --- | --- | --- | --- |
| 0.36 | CC(C)(OCc1cc(-c2ccc(Cl)cc2)[nH]n1)C(=O)O | inactive | inactive | – | – | – | – | – | – | – | – | – | – |
| 0.46 | CC(C)(OCc1cc(-c2ccc(Cl)cc2)on1)C(=O)O | – | – | 34% | 42% | 41% | 64% | 140% | 24% | – | – | – | – |
| 0.36 | CC(C)(OCc1cc(-c2ccc(Cl)cc2)no1)C(=O)O | – | – | 37% | 47% | 47% | 72% | 73% | 60% | – | – | – | – |
| 0.23 | CC(C)(OCc1coc(-c2ccc(Cl)cc2)n1)C(=O)O | – | – | 40% | 44% | 19% | 84% | 52% | 59% | – | – | – | – |
| 0.23 | CC(C)(OCc1scnc1-c1ccc(Cl)cc1)C(=O)O | inactive | inactive | – | – | – | – | – | – | – | – | – | – |
| 0.23 | CC(C)(OCc1ncsc1-c1ccc(Cl)cc1)C(=O)O | inactive | inactive | – | – | – | – | – | – | – | – | – | – |
| -0.54 | CC(C)(OCc1coc2ccc(Cl)cc12)C(=O)O | inactive | inactive | – | – | – | – | – | – | – | – | – | – |
| 0.66 | CC(C)(OCc1csc(-c2ccc(Cl)cc2)n1)C(=O)O | – | – | 16% | – | – | 81% | – | – | – | – | – | – |
| 0.04 | CC(C)(OCc1cnn(-c2ccc(Cl)cc2)c1)C(=O)O | – | – | 37% | – | – | 76% | – | – | 18% | 70% | 180% | 15% |
| 0.11 | CC(C)(OCc1cnc(-c2ccc(Cl)cc2)o1)C(=O)O | inactive | – | – | 41% | 16% | 33% | 11% | 42% | – | – | – | – |
| 0 | CC(C)(OCc1ccn(-c2ccc(Cl)cc2)n1)C(=O)O | – | – | 30% | – | – | 46% | – | – | 32% | 13% | 90% | 48% |
| 0.15 | CC(C)(OCc1nc(-c2ccc(Cl)cc2)co1)C(=O)O | – | – | 9% | 39% | 19% | 69% | 68% | 63% | – | – | – | – |
| 0.52 | Cc1oc(-c2ccc(Cl)cc2)nc1COC(C)(C)C(=O)O | inactive | – | – | 54% | 2% | 67% | 60% | 65% | – | – | – | – |
| 0.08 | Cn1cc(-c2ccc(Cl)cc2)nc1COC(C)(C)C(=O)O | inactive | inactive | – | – | – | – | – | – | – | – | – | – |
| 0.69 | CC(C)(OCc1cccc(-c2ccc(Cl)cc2)n1)C(=O)O | inactive | inactive | – | – | – | – | – | – | – | – | – | – |
| -0.15 | CC(C)(OCc1ccc(-c2ccc(Cl)cc2)nn1)C(=O)O | inactive | inactive | – | – | – | – | – | – | – | – | – | – |
| 0.15 | CC(C)(OCc1ncc(-c2ccc(Cl)cc2)o1)C(=O)O | – | – | 17% | 24% | 3% | 40% | -10% | 36% | – | – | – | – |
| -0.57 | CC(C)(OCc1cc2cc(Cl)ccc2o1)C(=O)O | inactive | – | – | – | – | 39% | – | – | – | – | – | – |
